Columns and labels:
[1] = tested on: EBV-positive nasopharyngeal cell line; test: EBV-positive nasopharyngeal colony count obtained from the examination of uniform plate surface areas after a dose of 0.67 ug/mL from Experiment B; assay type: functional, human gammaherpesvirus 4
Procedure, shortened: (§1)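 Modified clonogenic assay in D98/HR1 cells from 3-4-day-old monolayer cultures. Drug diluted into warm McCoy's 5A medium; quinones first dissolved in dichloromethane, then diluted in 95% ethanol. Cells at 4.0 × 10^5/mL exposed for 1 h at 37 °C, washed twice, then plated in 0.3% agar CMRL 1066 medium over a 0.5% agar base, 6.7 × 10^4 cells/plate. Survival is expressed relative to control.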

Mus musculus [2] = test: Base line measurement at a sample size of 4 after second week of 20 mg/kg dose administration in mice; assay type: functional
Procedure, shortened: (§2)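 Nude mice pretreated with 0.5 mL rabbit anti-mouse thymocyte serum s.c., inoculated s.c. 7 days later with 1×10^7 D98/HR1 cells in PBS, and given a second serum dose two weeks later. Dosing started at tumors ~2-3 mm diameter, daily for 14 days, then 2 weeks off. Dose per kg from daily individual weights; Klucel vehicle. Group mean tumor volume (mm3) adjusted by analysis of covariance for base line.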

Mus musculus [3] = test: Base line measurement at a sample size of 4 after first week of 20 mg/kg dose administration in mice; assay type: functional; procedure, shortened: as §2
[4] = tested on: EBV-positive nasopharyngeal cell line; test: EBV-positive nasopharyngeal colony count obtained from the examination of uniform plate surface areas after a dose of 2.68 ug/mL from Experiment B in mice; assay type: functional, human gammaherpesvirus 4
Mus musculus [5] = test: Base line measurement at a sample size of 5 after first week of 5 mg/kg dose administration in mice; assay type: functional; procedure, shortened: as §2
[6] = tested on: EBV-positive nasopharyngeal cell line; test: Percent colony reduction in cell growth in EBV-positive nasopharyngeal cell lines after in vitro exposure at 1.34 ug/mL
[7] = tested on: EBV-positive nasopharyngeal cell line; test: Percent colony reduction in cell growth in EBV-positive nasopharyngeal cell lines after administration of 0.067 ug/mL dose
[8] = tested on: EBV-positive nasopharyngeal cell line; test: EBV-positive nasopharyngeal colony count obtained from the examination of uniform plate surface areas after a dose of 0.067 ug/mL from Experiment B; assay type: functional, human gammaherpesvirus 4; procedure, shortened: as §1
Mus musculus [9] = test: Base line measurement at a sample size of 4 after fourth week of 20 mg/kg dose administration in mice; assay type: functional; procedure, shortened: as §2
[10] = tested on: EBV-positive nasopharyngeal cell line; test: EBV-positive nasopharyngeal colony count obtained from the examination of uniform plate surface areas after a dose of 1.34 ug/mL from Experiment B; assay type: functional, human gammaherpesvirus 4; procedure, shortened: as §1
Mus musculus [11] = test: Base line measurement at a sample size of 5 after second week of 5 mg/kg dose administration in mice; assay type: functional; procedure, shortened: as §2
Mus musculus [12] = test: Base line measurement at a sample size of 5 after fourth week of 5 mg/kg dose administration in mice; assay type: functional; procedure, shortened: as §2
[13] = tested on: EBV-positive nasopharyngeal cell line; test: Percent colony reduction in cell growth in EBV-positive nasopharyngeal cell lines after administration of 0.2 ug/mL dose; assay type: functional
Procedure, shortened: (§3)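 D98/HR1 cells from 3-4-day monolayer cultures, suspended at 4.0×10^5/mL and exposed to drug for 1 h at 37 °C. Quinones dissolved in dichloromethane, diluted in 95% ethanol, then in warm McCoy's 5A. Cells washed twice, plated in agar over an agar base at 6.7×10^4 cells/plate. Colony survival expressed relative to control, as percent reduction.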

[14] = tested on: EBV-positive nasopharyngeal cell line; test: EBV-positive nasopharyngeal colony count obtained from the examination of uniform plate surface areas after a dose of 10 ug/mL; assay type: functional, cell-based; conditions: human gammaherpesvirus 4; procedure, shortened: as §1
[15] = tested on: EBV-positive nasopharyngeal cell line; test: EBV-positive nasopharyngeal colony count obtained from the examination of uniform plate surface areas after a dose of 0.2 ug/mL; assay type: functional; procedure, shortened: as §1
[16] = tested on: EBV-positive nasopharyngeal cell line; test: Percent colony reduction in cell growth in EBV-positive nasopharyngeal cell lines after administration of 10 ug/mL dose; assay type: functional, cell-based; conditions: human gammaherpesvirus 4; procedure, shortened: as §3
[17] = tested on: EBV-positive nasopharyngeal cell line; test: Percent colony reduction in cell growth in EBV-positive nasopharyngeal cell lines after administration of 1.34 ug/mL dose; assay type: functional, human gammaherpesvirus 4; procedure, shortened: as §3
Mus musculus [18] = test: Base line measurement at a sample size of 5 after second week of 5 mg/kg dose administration; assay type: functional; procedure, shortened: as §2
[19] = tested on: EBV-positive nasopharyngeal cell line; test: Percent colony reduction in cell growth in EBV-positive nasopharyngeal cell lines after administration of 6.28 ug/mL dose; assay type: functional, human gammaherpesvirus 4; conditions: in the assay text read “2.68 ug/mL” for “6.28 ug/mL”; procedure, shortened: as §3
[20] = tested on: EBV-positive nasopharyngeal cell line; test: EBV-positive nasopharyngeal colony count obtained from the examination of uniform plate surface areas after a dose of 2.68 ug/mL; assay type: functional, human gammaherpesvirus 4; procedure, shortened: as §1
Mus musculus [21] = test: Base line measurement at a sample size of 3 after second week of 20 mg/kg dose administration; assay type: functional; procedure, shortened: as §2
Mus musculus [22] = test: Base line measurement at a sample size of 3 after fourth week of 20 mg/kg dose administration; assay type: functional; procedure, shortened: as §2
Mus musculus [23] = test: Base line measurement at a sample size of 3 after first week of 20 mg/kg dose administration; assay type: functional; procedure, shortened: as §2
Mus musculus [24] = test: Base line measurement at a sample size of 5 after first week of 5 mg/kg dose administration; assay type: functional; procedure, shortened: as §2
Mus musculus [25] = test: Base line measurement at a sample size of 5 after fourth week of 5 mg/kg dose administration; assay type: functional; procedure, shortened: as §2
[26] = tested on: EBV-positive nasopharyngeal cell line; test: EBV-positive nasopharyngeal colony count obtained from the examination of uniform plate surface areas after a dose of 1.34 ug/mL; assay type: functional, human gammaherpesvirus 4; procedure, shortened: as §1
[27] = tested on: EBV-positive nasopharyngeal cell line; test: EBV-positive nasopharyngeal colony count obtained from the examination of uniform plate surface areas after a dose of 0.67 ug/mL; assay type: functional, human gammaherpesvirus 4; procedure, shortened: as §1
[28] = tested on: EBV-positive nasopharyngeal cell line; test: Percent colony reduction in cell growth in EBV-positive nasopharyngeal cell lines after administration of 0.67 ug/mL dose; assay type: functional, human gammaherpesvirus 4; procedure, shortened: as §3
[29] = tested on: EBV-positive nasopharyngeal cell line; test: EBV-positive nasopharyngeal colony count obtained from the examination of uniform plate surface areas after a dose of 0.1 ug/mL; assay type: functional, human gammaherpesvirus 4; procedure, shortened: as §1
[30] = tested on: EBV-positive nasopharyngeal cell line; test: Percent colony reduction in cell growth in EBV-positive nasopharyngeal cell lines after administration of 6.0 ug/mL dose; assay type: functional, human gammaherpesvirus 4; procedure, shortened: as §3
[31] = tested on: EBV-positive nasopharyngeal cell line; test: EBV-positive nasopharyngeal colony count obtained from the examination of uniform plate surface areas after a dose of 6.0 ug/mL; assay type: functional, human gammaherpesvirus 4; procedure, shortened: as §1
[32] = tested on: EBV-positive nasopharyngeal cell line; test: EBV-positive nasopharyngeal cells (D98/HR1) survived at concentration of 0.3 ug/mL of compound; assay type: functional, human gammaherpesvirus 4; procedure, shortened: as §1
[33] = tested on: EBV-positive nasopharyngeal cell line; test: Percent colony reduction in cell growth in EBV-positive nasopharyngeal cell lines (D98/HR1) after administration of 0.3 ug/mL dose; assay type: functional, human gammaherpesvirus 4; procedure, shortened: as §3
[34] = tested on: EBV-positive nasopharyngeal cell line; test: EBV-positive nasopharyngeal cells (D98/HR1) survived at concentration of 100 ug/mL of compound; assay type: functional, human gammaherpesvirus 4; procedure, shortened: as §1
[35] = tested on: EBV-positive nasopharyngeal cell line; test: Percent colony reduction in cell growth in EBV-positive nasopharyngeal cell lines (D98/HR1) after administration of 100 ug/mL dose; assay type: functional, human gammaherpesvirus 4; procedure, shortened: as §3
[36] = tested on: EBV-positive nasopharyngeal cell line; test: Percent colony reduction in cell growth in EBV-positive nasopharyngeal cell lines after administration of 0.04 ug/mL dose from experiment A; assay type: functional, human gammaherpesvirus 4; procedure, shortened: as §3
[37] = tested on: EBV-positive nasopharyngeal cell line; test: Percent colony reduction in cell growth in EBV-positive nasopharyngeal cell lines after administration of 0.4 ug/mL dose from experiment B; assay type: functional, human gammaherpesvirus 4; procedure, shortened: as §3
[38] = tested on: EBV-positive nasopharyngeal cell line; test: Percent colony reduction in cell growth in EBV-positive nasopharyngeal cell lines after administration of 0.004 ug/mL dose from experiment B; assay type: functional, human gammaherpesvirus 4; procedure, shortened: as §3
[39] = tested on: EBV-positive nasopharyngeal cell line; test: EBV-positive nasopharyngeal colony count obtained from the examination of uniform plate surface areas after a dose of 0.04 ug/mL from experiment B; assay type: functional, human gammaherpesvirus 4; procedure, shortened: as §1
[40] = tested on: EBV-positive nasopharyngeal cell line; test: Percent colony reduction in cell growth in EBV-positive nasopharyngeal cell lines after administration of 0.04 ug/mL dose from experiment B; assay type: functional, human gammaherpesvirus 4; procedure, shortened: as §3
[41] = tested on: EBV-positive nasopharyngeal cell line; test: EBV-positive nasopharyngeal colony count obtained from the examination of uniform plate surface areas after a dose of 0.4 ug/mL from experiment B; assay type: functional, human gammaherpesvirus 4; procedure, shortened: as §1
[42] = tested on: EBV-positive nasopharyngeal cell line; test: EBV-positive nasopharyngeal colony count obtained from the examination of uniform plate surface areas after a dose of 0.004 ug/mL from experiment B; assay type: functional, human gammaherpesvirus 4; procedure, shortened: as §1
[43] = tested on: EBV-positive nasopharyngeal cell line; test: EBV-positive nasopharyngeal colony count obtained from the examination of uniform plate surface areas after a dose of 0.04 ug/mL from experiment A; assay type: functional, human gammaherpesvirus 4; procedure, shortened: as §1
[44] = tested on: EBV-positive nasopharyngeal cell line; test: EBV-positive nasopharyngeal cells (D98/HR1) survived at concentration of 3.0 ug/mL of compound; assay type: functional, human gammaherpesvirus 4; procedure, shortened: as §1
[45] = tested on: EBV-positive nasopharyngeal cell line; test: Percent colony reduction in cell growth in EBV-positive nasopharyngeal cell lines (D98/HR1) after administration of 3.0 ug/mL dose; assay type: functional, human gammaherpesvirus 4; procedure, shortened: as §3

CC(=O)OCC1=CC(=O)C=C(CCC2=CC(=O)C=C(COC(C)=O)C2=O)C1=O
Survival [1]: 1.34 | Baseline (Mus musculus [2]): 94.83 | Baseline (Mus musculus [3]): 34.53 | Survival [4]: 1.35 | Baseline (Mus musculus [5]): 69.66 | Reduction [6]: -19% | Reduction [7]: 30% | Survival [8]: 0.7 | Baseline (Mus musculus [9]): 360.23 | Survival [10]: 1.19 | Baseline (Mus musculus [11]): 162.76 | Baseline (Mus musculus [12]): 358.79

CISPLATIN
Reduction ([13]; human gammaherpesvirus 4): 60% | Survival [14]: 0.03 | Survival ([15]; human gammaherpesvirus 4): 0.4 | Reduction [16]: 97%

O=C1C=C(CBr)C(=O)C(CCC2=CC(=O)C=C(CBr)C2=O)=C1
Reduction [17]: 23% | Baseline (Mus musculus [18]): 43.2 | Reduction [13]: 0% | Reduction [19]: 9% | Survival [20]: 0.91 | Baseline (Mus musculus [21]): 17.52 | Baseline (Mus musculus [22]): 29.69 | Baseline (Mus musculus [23]): 12.54 | Baseline (Mus musculus [24]): 22.32 | Baseline (Mus musculus [25]): 137.03 | Survival [26]: 0.77 | Survival [27]: 0.81 | Reduction [28]: 19% | Survival [15]: 1

O=C1c2c(O)ccc(O)c2C(=O)c2c(NCCNCCO)ccc(NCCNCCO)c21 [MITOXANTRONE]
Survival [29]: 0.33

CC[C@]1(O)C[C@@H]2CN(CCc3c([nH]c4ccccc34)[C@@](C(=O)OC)(c3cc4c(cc3OC)N(C)[C@H]3[C@@](O)(C(=O)OC)[C@H](OC(C)=O)[C@]5(CC)C=CCN6CC[C@]43[C@@H]65)C2)C1 [VINBLASTINE]
Reduction [30]: >99% | Survival [31]: <0.01

CN(Cc1cnc2nc(N)nc(N)c2n1)c1ccc(C(=O)N[C@@H](CCC(=O)O)C(=O)O)cc1 [METHOTREXATE]
Survival [32]: 0.4 | Reduction [33]: 60% | Survival [34]: <0.01 | Reduction [35]: >99%

COc1cccc2c1C(=O)c1c(O)c3c(c(O)c1C2=O)C[C@@](O)(C(=O)CO)C[C@@H]3O[C@H]1C[C@H](N)[C@H](O)[C@H](C)O1 [DOXORUBICIN]
Reduction [36]: 63% | Reduction [37]: >99% | Reduction [38]: 31% | Survival [39]: 0.18 | Reduction [40]: 82% | Survival [41]: <0.1 | Survival [42]: 0.69 | Survival [43]: 0.37

COc1cc([C@@H]2c3cc4c(cc3[C@@H](O[C@@H]3O[C@@H]5CO[C@@H](C)O[C@H]5[C@H](O)[C@H]3O)[C@H]3COC(=O)[C@H]23)OCO4)cc(OC)c1O [ETOPOSIDE]
Survival [44]: 0.3 | Reduction [45]: 70%
